Data as given in ChEMBL document CHEMBL4680254, “Design, synthesis and discovery of 2(1H)-quinolone derivatives for the treatment of pulmonary fibrosis through inhibition of TGF-β/smad dependent and independent pathway” (Eur J Med Chem, 2020).
Active and inactive are the calls of the source. The rule behind the calls is not given here.

Experiments:
[1] = test system: NRK-49F; experiment: Inhibition of TGF-beta-induced collagen accumulation in rat NRK-49F cells at 10 uM incubated for 2 days by PSR staining based microscopic analysis relative to control; assay type: functional; conditions: 48 h, time 2 day
Outline: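 NRK-49F cells were grown 3 days in DMEM with 5% FBS, then 2 days in DMEM with 1% ITS. Next came 2 days with TGF-β 5 ng/ml plus or minus compound 10 µM. Cells were fixed in 4% paraformaldehyde and stained 4 h with 0.1% Picrosirius Red, then rinsed with acetic acid. Dye was eluted with 0.1 M NaOH and OD read at 540 nm. Inhibition = […] ×100%, in triplicate.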

[2] = Cytotoxicity against rat NRK-49F cells assessed as cell survival rate at 10 uM incubated for 72 hrs by MTT assay; assay type: cell-based; conditions: read-out: Activity
Outline: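 NRK-49F cells were seeded at 0.5×10^5 cells/ml, cultured overnight, then exposed to compound 10 µM for 72 h. MTT was added and incubated 4 h, formazan dissolved in DMSO and absorbance read. Survival = (treated − zero)/(blank − zero) A ×100%, done in triplicate.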

[3] = test system: L929; experiment: Antimigratory activity in mouse L929 cells assessed as inhibition of TGF-beta-induced cell migration at 10 uM incubated for 24 hrs by wound healing assay; assay type: functional, cell-based
Outline: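 Mouse L929 fibroblasts (MEM, 10% FBS, 37 °C, 5% CO₂) were grown to confluence and scratched with a pipette tip to a 100 µm wound. They were then kept in serum-free medium with or without TGF-β 5 ng/ml and compound 10 µM for 24 h. Wounds were imaged by light microscopy at 0, 12 and 24 h.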

[4] = test system: NRK-49F; experiment: Inhibition of TGF-beta-induced collagen accumulation in rat NRK-49F cells incubated for 2 days by PSR staining based microscopic analysis; assay type: functional, cell-based; conditions: 48 h
[5] = test system: NRK-49F; experiment: Inhibition of TGF-beta-induced collagen-1 protein expression in rat NRK-49F cells at 20 to 40 uM incubated for 24 hrs by Western blotting analysis; assay type: functional, cell-based; conditions: dose 20-40 µM
[6] = Oral bioavailability in Sprague-Dawley rat at 5 mg/kg; assay type: ADME, organism-based; conditions: in vivo
Outline: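 Rats were given a single 5 mg/kg dose intravenously or orally, and plasma concentration–time curves were followed. t1/2, tmax, AUC0-t and oral bioavailability (n = 5) were derived from these curves.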

[7] = test system: Mus musculus; experiment: Anti-fibrotic activity in C57BL/6 mouse model of bleomycin-induced lung fibrosis assessed as reduction in inflammatory cell infiltration at 50 mg/kg, po administered for 30 days starting from day 1 post bleomycin treatment by hematoxylin and eosin staining based microscopic analysis; assay type: functional, organism-based; conditions: time 30.0 day
Outline: (§1)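 Male C57BL/6 mice, 8 weeks old, n=10 per group; lung fibrosis from one intratracheal instillation of bleomycin 3 U/kg in 0.075 mL saline, saline-only controls. Daily oral dosing days 1–30 (prevention) or days 8–21 (treatment). Left lungs fixed in 10% formalin 24 h, paraffin-embedded, 5 µm sections stained with H&E (also Masson's trichrome) and examined by microscopy.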

[8] = test system: Mus musculus; experiment: Anti-fibrotic activity in C57BL/6 mouse model of bleomycin-induced lung fibrosis assessed as reduction in collagen deposition by measuring hydroxyproline content in lung at 50 mg/kg, po administered for 30 days starting from day 1 post bleomycin treatment; assay type: functional, organism-based; conditions: time 30.0 day
Outline: (§2)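 In the bleomycin mouse model (male C57BL/6, 8 weeks, 3 U/kg intratracheal in saline, n=10 per group), daily oral dosing ran days 1–30 or days 8–21. Right lungs were dried, acid hydrolysed, filtered and brought to pH 6.5–8.0. Hydroxyproline was read by chloramine-T spectrophotometry with a kit.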

[9] = test system: NRK-49F; experiment: Inhibition of TGF-beta-induced alpha-SMA protein expression in rat NRK-49F cells at 20 to 40 uM incubated for 24 hrs by Western blotting analysis; assay type: functional, cell-based; conditions: dose 20-40 µM
[10] = test system: Mus musculus; experiment: Anti-fibrotic activity in C57BL/6 mouse model of bleomycin-induced lung fibrosis assessed as survival rate at 50 mg/kg, po administered for 30 days starting from day 1 post bleomycin treatment; assay type: functional, organism-based; conditions: time 30.0 day
Outline: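 Survival was followed in male C57BL/6 mice (8 weeks, n=10 per group) after one intratracheal bleomycin dose of 3 U/kg in 0.075 mL saline. Oral dosing was daily, days 1–30 (prevention) or days 8–21 (treatment), with survival curves plotted.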

[11] = test system: Mus musculus; experiment: Anti-fibrotic activity in C57BL/6 mouse model of bleomycin-induced lung fibrosis assessed as reduction in collagen deposition by measuring hydroxyproline content in lung at 50 mg/kg, po administered for […] starting from day 8 post bleomycin treatment; assay type: functional, organism-based; conditions: time 14.0 day; outline: as §2
[12] = test system: Mus musculus; experiment: Anti-fibrotic activity in C57BL/6 mouse model of bleomycin-induced lung fibrosis assessed as protection of alveolar tissue structure at 50 mg/kg, po administered for 30 days starting from day 1 post bleomycin treatment by hematoxylin and eosin staining based microscopic analysis; assay type: functional, organism-based; conditions: time 30.0 day; outline: as §1
[13] = test system: Mus musculus; experiment: Anti-fibrotic activity in C57BL/6 mouse model of bleomycin-induced lung fibrosis assessed as protection of alveolar tissue structure at 50 mg/kg, po administered from day 8 to day 21 post bleomycin treatment by hematoxylin and eosin staining based microscopic analysis; conditions: time 14.0 day

Row | SMILES | inhibition at 10 µM [1] [%] | viability at 72 h, 10 µM [2] [%] | other results
1 | O=C(CNC1CCOCC1)Nc1ccc(Nc2cc(=O)[nH]c3ccccc23)cc1 | 50 | 83.5 | 
2 | CCN(CC)CC(=O)Nc1ccc(Oc2cc(=O)[nH]c3ccccc23)c(F)c1 | 58.8 | 106 | 
3 | O=C(CN1CCCCC1)Nc1ccc(Oc2cc(=O)[nH]c3ccccc23)cc1 | 27.4 | 78.5 | 
4 | O=C(CN1CCCCC1)Nc1ccc(Nc2cc(=O)[nH]c3ccccc23)cc1 | 24.4 | 75.4 | 
5 | O=C(CN1CCCC1)Nc1ccc(Nc2cc(=O)[nH]c3ccccc23)cc1 | 59.9 | 72.5 | 
6 | CC(C)(C)OC(=O)N1CCN(CC(=O)Nc2ccc(Nc3cc(=O)[nH]c4ccccc34)cc2)CC1 | 73.3 | 67.5 | 
7 | CN1CCN(CC(=O)Nc2ccc(Nc3cc(=O)[nH]c4ccccc34)cc2)CC1 | 38.9 | 78 | 
8 | CN(C)C1CCN(CC(=O)Nc2ccc(Oc3cc(=O)[nH]c4ccccc34)c(F)c2)CC1 | 60.7 | 98.6 | 
9 | CC(C)(C)OC(=O)N1CCN(CC(=O)Nc2ccc(Oc3ccc4[nH]c(=O)ccc4c3)c(F)c2)CC1 | 57.4 | 85.6 | 
10 | CC(C)(C)OC(=O)N1CCN(CC(=O)Nc2ccc(Oc3cc(=O)[nH]c4ccccc34)cc2)CC1 | 76.2 | 75.6 | 
11 | CCNCC(=O)Nc1ccc(Sc2cc(=O)[nH]c3ccccc23)cc1 | 51.1 | 87.7 | 
12 | CC(C)(C)OC(=O)N1CCN(CC(=O)Nc2ccc(Oc3cc(=O)[nH]c4ccccc34)c(F)c2)CC1 | 89.1 | 86.2 | inhibition [3]: Active; IC50 [4]: 6.12 µM
13 | O=C(CN1CCOCC1)Nc1ccc(Oc2cc(=O)[nH]c3ccccc23)cc1 | 59.3 | 95.7 | 
14 | O=C(CN1CCOCC1)Nc1ccc(Sc2cc(=O)[nH]c3ccccc23)cc1 | 53.4 | 77.4 | 
15 | CN(C)C1CCN(CC(=O)Nc2ccc(Nc3cc(=O)[nH]c4ccccc34)cc2)CC1 | 50.2 | 83.5 | 
16 | COC(=O)c1ccc2c(c1)NC(=O)/C2=C(\Nc1ccc(N(C)C(=O)CN2CCN(C)CC2)cc1)c1ccccc1 [NINTEDANIB] | 95.5 |  | inhibition [5]: Active; bioavailability [6]: 12%; Activity [7]: Active; Activity [8]: Active; inhibition [9]: Active; Activity [10]: Active; Activity [11]: inactive; Activity [12]: Active; Activity [13]: inactive; inhibition [3]: Active
